In ChEMBL document CHEMBL1821606, “Bioactive prenylogous cannabinoid from fiber hemp (Cannabis sativa)” (J Nat Prod, 2011):

Key:
Cannabinoid receptor 1 = Cannabinoid receptor 1 (Homo sapiens, UniProt P21554); assay: Displacement of [3H]-CP-55,940 from human recombinant CB1 receptor expressed in HEK293 cells membrane incubated for 90 mins; type: cell membranes
Cannabinoid receptor 2 = Cannabinoid receptor 2 (Homo sapiens, UniProt P34972); assay: Displacement of [3H]-CP-55,940 from human recombinant CB2 receptor expressed in HEK293 cells membrane incubated for 90 mins; type: cell membranes
[1] = biological target: T1, Transient receptor potential cation channel subfamily V member 1 (Homo sapiens, UniProt Q8NER1); assay: Agonist activity at human TRPv1 receptor expressed in HEK293 cells assessed as stimulation of intracellular calcium level using Fluo4-AM dye based fluorimetric assay relative to 4 uM ionomycin; type: functional, cell-based
[2] = biological target: T1, Transient receptor potential cation channel subfamily V member 1; assay: Agonist activity at human TRPv1 receptor expressed in HEK293 cells assessed as stimulation of intracellular calcium level using Fluo4-AM dye based fluorimetric assay; type: functional, cell-based
How it was run: (§1)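 Stable HEK293 lines (G-418 selected, expression checked by qPCR) loaded 1 h at room temperature with Fluo-4 AM 4 μM. Cells washed and resuspended in Tyrode's buffer pH 7.4. Fluorescence (ex 488/em 516 nm) read in a stirred cuvette at 25 °C before and after test compound at various concentrations. EC50 from sigmoidal variable-slope fit. At least triplicate.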

[3] = biological target: T1, Transient receptor potential cation channel subfamily V member 1; assay: Antagonist activity at human TRPv1 receptor expressed in HEK293 cells assessed as inhibition of 0.1 um capsaicin-induced stimulation of intracellular calcium level using Fluo4-AM dye based fluorimetric assay; type: functional, cell-based
How it was run: (§2)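 Fluo-4 AM loaded stable HEK293 cells in Tyrode's buffer, read at 25 °C (ex 488/em 516 nm). Test compound added to the cuvette 5 min before the agonist: capsaicin 0.1 μM (TRPV1), AITC 100 μM (TRPA1), LPC 3 μM (TRPV2). Agonist alone taken as 100%. IC50 for half-maximal inhibition from curve fit. At least triplicate.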

[4] = biological target: T2, Transient receptor potential cation channel subfamily V member 2 (Rattus norvegicus) (UniProt Q9WUD2); assay: Agonist activity at rat recombinant TRPV2 receptor expressed in HEK293 cells assessed as stimulation of intracellular calcium level using Fluo4-AM dye based fluorimetric assay relative to 4 uM ionomycin; type: functional, cell-based
T2 sequence (whole entry): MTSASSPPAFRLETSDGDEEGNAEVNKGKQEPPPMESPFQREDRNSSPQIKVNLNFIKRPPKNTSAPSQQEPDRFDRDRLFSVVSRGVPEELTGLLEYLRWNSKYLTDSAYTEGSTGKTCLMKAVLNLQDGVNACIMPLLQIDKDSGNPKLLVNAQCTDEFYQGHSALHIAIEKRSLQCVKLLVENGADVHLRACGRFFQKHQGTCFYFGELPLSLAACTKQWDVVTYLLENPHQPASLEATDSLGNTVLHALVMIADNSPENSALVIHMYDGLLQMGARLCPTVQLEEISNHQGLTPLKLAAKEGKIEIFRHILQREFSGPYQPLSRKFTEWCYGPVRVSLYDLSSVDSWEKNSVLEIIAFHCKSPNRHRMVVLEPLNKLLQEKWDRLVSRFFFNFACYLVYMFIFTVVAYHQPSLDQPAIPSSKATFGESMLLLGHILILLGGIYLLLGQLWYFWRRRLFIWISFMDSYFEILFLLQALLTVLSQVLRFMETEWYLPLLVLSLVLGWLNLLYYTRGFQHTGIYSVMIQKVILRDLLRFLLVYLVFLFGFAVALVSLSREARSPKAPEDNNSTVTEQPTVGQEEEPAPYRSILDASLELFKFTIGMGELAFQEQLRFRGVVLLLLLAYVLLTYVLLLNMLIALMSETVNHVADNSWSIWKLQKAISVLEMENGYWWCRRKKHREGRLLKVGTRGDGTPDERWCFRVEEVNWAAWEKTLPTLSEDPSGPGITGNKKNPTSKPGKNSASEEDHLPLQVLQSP

[5] = biological target: T3, Transient receptor potential cation channel subfamily V member 2 (Rattus norvegicus, UniProt Q9WUD2); assay: Agonist activity at rat recombinant TRPV2 receptor expressed in HEK293 cells assessed as stimulation of intracellular calcium level using Fluo4-AM dye based fluorimetric assay; type: functional, cell-based; how it was run: as §1
T3 sequence (Q9WUD2 whole entry): T2 sequence (whole entry)

[6] = biological target: T3, Transient receptor potential cation channel subfamily V member 2; assay: Antagonist activity at rat recombinant TRPV2 receptor expressed in HEK293 cells assessed as inhibition of 3 uM lysophosphatidylcholine-induced stimulation of intracellular calcium level using Fluo4-AM dye based fluorimetric assay; type: functional, cell-based; how it was run: as §2
[7] = biological target: Transient receptor potential cation channel subfamily A member 1 (Rattus norvegicus) (UniProt Q6RI86); assay: Agonist activity at rat recombinant TRPA1 receptor expressed in HEK293 cells assessed as stimulation of intracellular calcium level using Fluo4-AM dye based fluorimetric assay relative to allyl isothiocyanate; type: functional, cell-based
[8] = biological target: T4, Transient receptor potential cation channel subfamily A member 1 (Rattus norvegicus, UniProt Q6RI86); assay: Agonist activity at rat recombinant TRPA1 receptor expressed in HEK293 cells assessed as stimulation of intracellular calcium level using Fluo4-AM dye based fluorimetric assay; type: functional, cell-based; how it was run: as §1
[9] = biological target: T4, Transient receptor potential cation channel subfamily A member 1; assay: Antagonist activity at rat recombinant TRPA1 receptor expressed in HEK293 cells assessed as inhibition of 100 uM allyl isothiocyanate-induced stimulation of intracellular calcium level using Fluo4-AM dye based fluorimetric assay; type: functional, cell-based; how it was run: as §2
[10] = biological target: Transient receptor potential cation channel subfamily M member 8 (Rattus norvegicus, UniProt Q8R455); assay: Antagonist activity at rat recombinant TRPM8 receptor expressed in HEK293 cells assessed as inhibition of 0.25 uM icilin-induced stimulation of intracellular calcium level using Fluo4-AM dye based fluorimetric assay; type: functional, cell-based
How it was run: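 Fluo-4 AM loaded rat TRPM8 HEK293 cells in Tyrode's buffer, read at 22 °C with a Peltier-controlled cuvette. Compound added 5 min before 0.25 μM icilin, whose effect alone was taken as 100%. IC50 for half-maximal inhibition from curve fit. At least triplicate.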

T1 sequence (Q8NER1 whole entry): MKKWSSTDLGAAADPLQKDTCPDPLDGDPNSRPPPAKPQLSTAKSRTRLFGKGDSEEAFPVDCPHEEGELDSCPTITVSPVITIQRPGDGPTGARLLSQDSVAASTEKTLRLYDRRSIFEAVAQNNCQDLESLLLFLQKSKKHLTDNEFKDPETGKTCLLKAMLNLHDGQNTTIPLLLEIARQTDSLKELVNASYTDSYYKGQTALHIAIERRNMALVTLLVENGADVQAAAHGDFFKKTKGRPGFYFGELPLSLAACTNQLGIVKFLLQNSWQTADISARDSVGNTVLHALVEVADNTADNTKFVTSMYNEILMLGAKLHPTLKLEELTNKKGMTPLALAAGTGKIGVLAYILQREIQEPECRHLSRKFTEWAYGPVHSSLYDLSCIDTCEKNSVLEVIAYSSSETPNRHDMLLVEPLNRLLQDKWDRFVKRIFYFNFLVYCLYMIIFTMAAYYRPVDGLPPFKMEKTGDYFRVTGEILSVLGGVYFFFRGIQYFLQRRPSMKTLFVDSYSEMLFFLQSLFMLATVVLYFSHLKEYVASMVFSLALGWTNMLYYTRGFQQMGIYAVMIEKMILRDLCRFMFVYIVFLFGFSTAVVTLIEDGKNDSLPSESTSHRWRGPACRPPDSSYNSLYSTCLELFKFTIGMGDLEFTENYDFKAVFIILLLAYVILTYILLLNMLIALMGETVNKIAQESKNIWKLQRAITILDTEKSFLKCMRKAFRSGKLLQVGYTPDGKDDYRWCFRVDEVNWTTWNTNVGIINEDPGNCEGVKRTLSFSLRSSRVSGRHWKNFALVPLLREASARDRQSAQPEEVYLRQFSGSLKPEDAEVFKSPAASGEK
Cannabinoid receptor 1, sequence (P21554 whole entry): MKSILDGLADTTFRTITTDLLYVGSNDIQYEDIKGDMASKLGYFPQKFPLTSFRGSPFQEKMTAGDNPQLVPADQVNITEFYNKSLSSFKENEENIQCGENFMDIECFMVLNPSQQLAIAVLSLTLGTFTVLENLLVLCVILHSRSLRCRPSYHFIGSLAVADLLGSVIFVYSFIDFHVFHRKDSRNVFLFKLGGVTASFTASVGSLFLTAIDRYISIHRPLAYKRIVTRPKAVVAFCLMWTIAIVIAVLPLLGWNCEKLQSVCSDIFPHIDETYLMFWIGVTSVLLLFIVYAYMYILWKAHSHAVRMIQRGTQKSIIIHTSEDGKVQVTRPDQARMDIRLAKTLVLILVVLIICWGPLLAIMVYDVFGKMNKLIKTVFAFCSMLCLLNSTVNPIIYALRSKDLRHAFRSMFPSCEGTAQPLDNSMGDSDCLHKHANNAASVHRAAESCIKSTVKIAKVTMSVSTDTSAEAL
T4 sequence (Q6RI86 whole entry): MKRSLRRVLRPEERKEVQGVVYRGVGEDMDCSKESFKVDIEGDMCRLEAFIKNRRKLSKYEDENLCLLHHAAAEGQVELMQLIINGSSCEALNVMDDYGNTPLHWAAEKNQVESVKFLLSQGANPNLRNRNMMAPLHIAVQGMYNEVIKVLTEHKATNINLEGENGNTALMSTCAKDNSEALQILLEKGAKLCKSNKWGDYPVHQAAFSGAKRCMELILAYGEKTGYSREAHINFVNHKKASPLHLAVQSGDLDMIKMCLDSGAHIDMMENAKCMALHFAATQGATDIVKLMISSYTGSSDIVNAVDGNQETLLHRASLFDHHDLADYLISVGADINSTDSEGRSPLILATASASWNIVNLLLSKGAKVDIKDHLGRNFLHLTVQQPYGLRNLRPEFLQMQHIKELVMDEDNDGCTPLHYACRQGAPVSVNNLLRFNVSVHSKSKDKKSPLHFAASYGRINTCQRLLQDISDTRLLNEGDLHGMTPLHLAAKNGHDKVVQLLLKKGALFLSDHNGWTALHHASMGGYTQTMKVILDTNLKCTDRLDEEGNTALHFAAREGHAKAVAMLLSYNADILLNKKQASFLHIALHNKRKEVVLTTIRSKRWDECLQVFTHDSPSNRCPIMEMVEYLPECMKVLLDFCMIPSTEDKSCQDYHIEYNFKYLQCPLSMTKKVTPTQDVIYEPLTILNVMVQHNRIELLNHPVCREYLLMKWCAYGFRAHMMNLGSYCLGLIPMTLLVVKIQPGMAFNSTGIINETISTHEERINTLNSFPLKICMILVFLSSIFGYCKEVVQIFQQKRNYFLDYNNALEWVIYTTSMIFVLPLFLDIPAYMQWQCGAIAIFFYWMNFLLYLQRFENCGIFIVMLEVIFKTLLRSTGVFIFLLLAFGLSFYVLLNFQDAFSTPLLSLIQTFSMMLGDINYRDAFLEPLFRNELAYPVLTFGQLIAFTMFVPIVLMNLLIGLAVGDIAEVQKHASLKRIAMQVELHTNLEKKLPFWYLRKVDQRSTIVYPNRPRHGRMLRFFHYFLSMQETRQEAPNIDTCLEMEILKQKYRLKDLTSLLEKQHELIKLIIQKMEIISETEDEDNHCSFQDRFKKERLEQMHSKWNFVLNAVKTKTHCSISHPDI
Cannabinoid receptor 2, sequence (P34972 whole entry): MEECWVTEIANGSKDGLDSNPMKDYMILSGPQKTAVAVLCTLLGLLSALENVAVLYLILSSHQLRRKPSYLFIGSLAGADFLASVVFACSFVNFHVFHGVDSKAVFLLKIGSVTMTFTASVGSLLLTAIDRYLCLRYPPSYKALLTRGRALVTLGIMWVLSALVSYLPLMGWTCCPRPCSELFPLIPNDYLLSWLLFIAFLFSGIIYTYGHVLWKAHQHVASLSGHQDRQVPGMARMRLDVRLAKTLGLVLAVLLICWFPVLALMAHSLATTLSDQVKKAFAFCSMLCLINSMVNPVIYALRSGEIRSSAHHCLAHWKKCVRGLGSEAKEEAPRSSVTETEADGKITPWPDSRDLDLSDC
Transient receptor potential cation channel subfamily A member 1 (Rattus norvegicus), sequence (Q6RI86 whole entry): as the sequence (Q6RI86 whole entry) above
Transient receptor potential cation channel subfamily M member 8, sequence (Q8R455 whole entry): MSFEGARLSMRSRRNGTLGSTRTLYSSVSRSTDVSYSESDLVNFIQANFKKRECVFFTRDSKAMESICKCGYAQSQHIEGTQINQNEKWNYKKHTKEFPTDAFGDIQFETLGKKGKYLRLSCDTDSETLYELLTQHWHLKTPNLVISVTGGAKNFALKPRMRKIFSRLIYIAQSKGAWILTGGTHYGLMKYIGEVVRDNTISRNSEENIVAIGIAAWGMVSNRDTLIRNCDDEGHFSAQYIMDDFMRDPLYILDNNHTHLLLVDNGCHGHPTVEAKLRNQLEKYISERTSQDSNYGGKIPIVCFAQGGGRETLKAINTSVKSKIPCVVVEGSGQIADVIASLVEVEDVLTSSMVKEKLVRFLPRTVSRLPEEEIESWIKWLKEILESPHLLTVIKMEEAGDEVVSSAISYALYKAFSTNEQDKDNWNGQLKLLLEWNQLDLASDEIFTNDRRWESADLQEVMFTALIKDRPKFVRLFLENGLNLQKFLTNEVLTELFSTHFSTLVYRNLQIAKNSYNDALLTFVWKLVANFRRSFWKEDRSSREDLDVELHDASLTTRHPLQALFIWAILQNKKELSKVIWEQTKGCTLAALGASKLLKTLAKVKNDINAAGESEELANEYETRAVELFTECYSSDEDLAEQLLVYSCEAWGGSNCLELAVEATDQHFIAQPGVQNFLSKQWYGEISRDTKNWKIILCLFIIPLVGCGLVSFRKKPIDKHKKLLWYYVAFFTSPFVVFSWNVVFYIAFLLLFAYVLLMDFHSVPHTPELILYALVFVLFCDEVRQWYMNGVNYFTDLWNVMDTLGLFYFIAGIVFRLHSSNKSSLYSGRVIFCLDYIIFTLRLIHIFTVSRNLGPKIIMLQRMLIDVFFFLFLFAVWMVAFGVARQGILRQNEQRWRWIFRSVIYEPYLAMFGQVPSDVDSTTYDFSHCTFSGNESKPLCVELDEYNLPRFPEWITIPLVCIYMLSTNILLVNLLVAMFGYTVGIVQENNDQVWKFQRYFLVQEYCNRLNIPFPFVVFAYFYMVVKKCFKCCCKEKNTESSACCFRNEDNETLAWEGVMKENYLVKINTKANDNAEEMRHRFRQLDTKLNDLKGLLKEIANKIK

For `CCCCCc1cc(O)c(C/C=C(\C)CCC=C(C)C)c(O)c1` [CANNABIGEROL], the IC50 (Cannabinoid receptor 1) was 3.31 µM, the Ki (Cannabinoid receptor 1) was 0.76 µM and the IC50 (Cannabinoid receptor 2) was 3.46 µM. The Ki (Cannabinoid receptor 2) was 0.88 µM, the Emax [1] was 33.8% and the EC50 [2] was 1.3 µM. For the same compound, the IC50 [3] was 2.6 µM, the Emax [4] was 73.6% and the EC50 [5] was 1.7 µM. For the same compound, the IC50 [6] was 1.5 µM, the Emax [7] was 99.9% and the EC50 [8] was 0.7 µM. The IC50 [9] was 13 µM and the IC50 [10] was 0.16 µM.
`CCCCCc1cc(O)c(C/C=C(\C)CC/C=C(\C)CCC=C(C)C)c(O)c1` [SESQUICANNABIGEROL] was tested, and the IC50 (Cannabinoid receptor 1) was 3.27 µM, the Ki (Cannabinoid receptor 1) was 0.75 µM and the IC50 (Cannabinoid receptor 2) was 0.71 µM. The Ki (Cannabinoid receptor 2) was 0.18 µM, the Emax [1] was 38.8% and the EC50 [2] was 4.4 µM. It also gave an IC50 [3] of 5.7 µM, an Emax [4] of 56% and an EC50 [5] of 2.7 µM. For the same compound, the IC50 [6] was 2.3 µM, the Emax [7] was 164% and the EC50 [8] was 1.7 µM. It also gave an IC50 [9] of 1.2 µM and an IC50 [10] of 0.95 µM.
